Screening data: PubChem, several laboratories
Only a selection was taken, and hits are over-represented in it overall.
CHOP inh = blocks CHOP induction under ER stress. inhibition, % at 10 µM. 220,000 tested, 3.8% active. CHO-K1 CHOP-promoter luciferase, tunicamycin-induced, 15-18 h;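 active = compounds that reduced the stress-induced luciferase reporter signal by more than about 70% of percent inhibition, limit read from the data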
H9c2 protect = myocardial damage modulation in H9c2 cells | protection from H2O2 cell death, % at 20 µM | H9c2 cardiomyocytes, H2O2 injury protection, ATPLite, 2 h | AID 588492 | 360,000 tested, 0.63% active;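 active = compounds giving at least 50% protection of heart cells from peroxide-induced death in the single-dose screen, raw or plate-pattern-corrected value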
CHOP UPR activ = activators of apoptotic arm of unfolded protein response (CHOP); 330,000 tested, 0.34% active; CHO-CHOP luciferase reporter, UPR activation, luminescence; percent of tunicamycin response over DMSO baseline; activation, % at 10 µM;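 active = at 10 µM dose, activation of 40% or more, normalized to positive control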
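Test system: CHO-CHOP cells, stable luciferase reporter of PERK-eIF2a-CHOP signalling | Quantity: 500 CHO-CHOP cells per well | Buffer or medium: F12 plus 10% serum | Compound dosing: 10 µM single point, 0.5% DMSO | Schedule: 6 h compound treatment, 37 °C | Signal: Luciferase luminescence | Control set: Tunicamycin high control, DMSO low control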
iPSC survival up = hiPSC single-cell survival enhancement | 360,000 tested, 0.044% active | survival enhancement, % at 20 µM | ATPlite luminescence; 100% = ROCK inhibitor wells, 0% = DMSO | AID 602274; in the data active = survival enhancement above about 18%;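 note: cells exposed to compounds for 16 hours before the ATP read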
UPR XBP1 act = activators of adaptive arm of unfolded protein response (XBP1). CHO-XBP1 luciferase reporter, IRE1-XBP1 UPR activation, luminescence; percent of tunicamycin response, DMSO as zero. activation, % at 20 µM. AID 463104. 330,000 tested, 0.33% active;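 active = versus positive control, 20 µM dose yields 30% or more activation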
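Signal: luciferase luminescence; Assay system: CHO-XBP1 luciferase reporter cells; Amount: one thousand reporter cells per well; Dosing: 20 µM single concentration, DMSO 1%; Benchmarks: high control tunicamycin 10 µg/mL final, low control DMSO vehicle only; Schedule: 6 h compound exposure at 37 °C, 5% CO2; Evaluation: percent activation relative to tunicamycin reference.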
CHOP inh conf = confirmation of CHOP induction inhibitors. shares compounds with CHOP inh. inhibition, % at 10 µM. CHO-CHOP promoter luciferase reporter, tunicamycin-induced, luminescence. 2,100 tested, 45% active;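 active = mean of three repeat readings of reporter signal inhibition above a set limit, cut at about 70% in these data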
Large screens that a line does not name were inactive (follow-up assays come after a bar, where shown).

CS(=O)(=O)c1nc(-c2ccccc2)cc(C(F)(F)F)n1	none (no result: CHOP inh) | CHOP inh conf 117
O=C(CCN1C(=O)c2ccccc2C1=O)Oc1ccc2ccccc2c1	none
CC1C/C(=C/c2ccccn2)C(=O)/C(=C/c2ccccn2)C1 (stereo not given)	CHOP inh 108 | CHOP inh conf 113
O=c1c(Cl)nc2cc(Cl)ccc2n1CCNc1ncc(C(F)(F)F)cc1Cl	CHOP inh 107 | CHOP inh conf 128
COc1ccc(NC(=O)c2cc(-c3cc(F)ccc3OCC3CCCO3)n[nH]2)c(C)c1 (stereo not given)	none (no result: CHOP inh, CHOP UPR activ, UPR XBP1 act)
O=C(COCC(=O)Nc1cccc(C(F)(F)F)c1)Nc1cccc(C(F)(F)F)c1	CHOP inh 103 | CHOP inh conf 116
CCOc1cc(S(=O)(=O)Nc2ccc(CC)cc2)ccc1Cl	CHOP inh 104 | CHOP inh conf 111
Nc1ncnc(Sc2ncccn2)c1[N+](=O)[O-]	CHOP inh 104 (no result: CHOP UPR activ, UPR XBP1 act) | CHOP inh conf inactive
CCN(C(=O)CSc1nc2scc(-c3ccccc3)c2c(=O)n1N)C1CCS(=O)(=O)C1 (stereo not given)	none (no result: CHOP inh, CHOP UPR activ, UPR XBP1 act)
COc1ccc(-c2cc(-c3nnc(COC(=O)c4ccc(O)cc4)o3)c3ccccc3n2)cc1OC	none
Cc1cccc(NC(=O)C2(C)CC3c4ccccc4C2c2ccccc23)c1 (stereo not given)	CHOP inh 103 | CHOP inh conf inactive
Cc1cc(Cl)n2c(nc3cc(F)c(F)cc32)c1C#N	CHOP inh 105 (no result: CHOP UPR activ, UPR XBP1 act) | CHOP inh conf 124
N#Cc1c(N)[nH]c(C(=O)c2ccccc2)c1-c1ccccc1Br	none (no result: CHOP inh, H9c2 protect, CHOP UPR activ, UPR XBP1 act)
CCC(NC(=O)CSc1nnnn1C1CC1)c1ccc(Br)cc1 (stereo not given)	none (no result: CHOP inh)
N#CCCN(C(=S)NC(=O)C1CCCCC1)c1ccccc1F	none (no result: CHOP inh)
O=C1c2ccccc2-c2onc3ccc(Oc4ccccc4)c1c23	CHOP inh 106 | CHOP inh conf 84
O=C(NCc1ccc(Cl)c(Cl)c1)c1cc(C2CCCCN2C(=O)c2ccccc2)on1 (stereo not given)	none (no result: CHOP inh, CHOP UPR activ, UPR XBP1 act)
Cc1ccc2c(c1)c1c(n2CC(O)Cn2c(C)nc3ccccc32)CCCC1 (stereo not given)	CHOP inh 98 | CHOP inh conf 82
Cc1ccc(O)c(-c2cc(-c3cccc(Br)c3)n[nH]2)c1	CHOP inh 97 | CHOP inh conf inactive
Cc1ccc(-n2c(Cl)c(Cl)nc(Cl)c2=O)cc1	CHOP inh 110 (no result: CHOP UPR activ, UPR XBP1 act) | CHOP inh conf 114
Cc1cccc(N=Nc2c(N)n[nH]c2-c2ccc(Cl)cc2)c1	CHOP inh 109 | CHOP inh conf 108
Cc1cc(C)c(S(=O)(=O)ON2C(=O)c3ccccc3C2=O)cc1C	CHOP inh 108 | CHOP inh conf 87
Cc1nn(CCC#N)c2nc(-c3ccccc3)cc(C(F)(F)F)c12	CHOP inh 106 | CHOP inh conf 83
CC/C(=N\Nc1ccccc1[N+](=O)[O-])c1ccc(O)cc1	CHOP inh 100 | CHOP inh conf inactive
CCCNC(=O)c1cc(C2CCCN(C(=O)C3CC3)C2)on1 (stereo not given)	none (no result: CHOP inh, CHOP UPR activ, UPR XBP1 act)
COc1ccc(Cl)cc1NC(=O)c1cc(-c2ccccc2O)n[nH]1	none
CCCCOc1ccccc1C(=O)NNC(=S)NC(=O)c1ccccc1[N+](=O)[O-]	none (no result: CHOP inh)
CN1CCC(N2CCN(C3CN(Cc4ccc(F)cc4)S(=O)(=O)C3)CC2)CC1 (stereo not given)	none (no result: CHOP inh, CHOP UPR activ, UPR XBP1 act)
COc1ccc(N=CC2=C(O)c3ccccc3C2=O)c(OC)c1	CHOP inh 100 | CHOP inh conf 133
CCOC(=O)c1c(C)[nH]c(C)c1C=O	none
CCCCC(CC)Cn1c(N)c(C#N)c2nc3ccccc3nc21 (stereo not given)	CHOP inh 101 | CHOP inh conf 133
O=C(OCn1ncc(Br)c(Br)c1=O)c1ccccc1Cl	CHOP inh 111, iPSC survival up 35 | CHOP inh conf 124
COc1ccc(NC(=O)CCc2ccccc2)cc1S(=O)(=O)N1CCCCC1	none (no result: CHOP inh)
Cc1ccc(C(=O)N2C(=S)C(c3ccc(F)cc3)=NC23CCN(C)CC3)cc1	CHOP inh 98 | CHOP inh conf inactive
CC(C)c1ccc(O)c(NC(=S)NC(=O)CCc2ccccc2)c1	CHOP inh 106 | CHOP inh conf 110
COc1ccccc1-c1cc(C(F)(F)F)nc(S(=O)(=O)CCCC(=O)N2CCOCC2)n1	none (no result: CHOP inh) | CHOP inh conf inactive
Cc1cc(C)n(-c2nc(Nc3ccccc3C(F)(F)F)nc(-n3nc(C)cc3C)n2)n1	CHOP inh 105 | CHOP inh conf 122
CCOc1ccc(NC(=O)Cn2sc3nc(C)cc(C)c3c2=O)cc1	none
Cc1cc(C)n(-c2nc3ccccc3nc2N2CCCCCC2)n1	CHOP inh 96 | CHOP inh conf inactive
CC(=O)N1CCN(CC(=O)Nc2cc(S(=O)(=O)N3CCCCC3)ccc2C)CC1	none (no result: CHOP inh)
COC(=O)c1cccc(NC(=O)CCN2C(=O)NC(C)(C)C2=O)c1	none (no result: CHOP inh, CHOP UPR activ, UPR XBP1 act)
CC(C)(C)c1ccc(-c2n[nH]c(=S)n2C2CCCC2)cc1	CHOP inh 107 | CHOP inh conf 121
CCOC(=O)C(C(=O)OCC)C(C(=O)OCC)N1CCOCC1 (stereo not given)	CHOP inh 102 | CHOP inh conf inactive
O=Nc1c(O)n(Cc2ccc(Cl)c(Cl)c2)c2ccccc12	CHOP inh 107 | CHOP inh conf inactive
CCc1ccc(OCc2n[nH]c(=S)n2Cc2ccccc2)cc1	none
COc1ccc(-c2n[nH]c(C)c2-c2cnn(-c3ccccc3)c2)c(O)c1C	CHOP inh 99 | CHOP inh conf inactive
N/C(Cc1ccc(Cl)cc1)=N\OC(=O)Cc1ccc([N+](=O)[O-])cc1	none
C=CCN1C(=O)C(=Cc2ccc3c(c2)CCC3)SC1=S	none (no result: CHOP inh, CHOP UPR activ, UPR XBP1 act)
CCOC(=O)c1c(C)[nH]c(C(=O)COC(=O)c2[nH]c(C)c(C(C)=O)c2C)c1C	CHOP inh 97 | CHOP inh conf 83
CCOc1ccc(-c2[nH]ncc2Oc2cccc(OC)c2)c(O)c1	CHOP inh 107 | CHOP inh conf inactive
O=C1c2ccccc2C(=O)c2c1oc(C(F)(F)F)c2C(=O)c1ccccc1	CHOP inh 107 | CHOP inh conf 121
COC(=O)[C@@]1(C(C)C)N=C(c2cc(OC)c(OC)c(OC)c2)[C@]2(O1)C(=O)Nc1ccc(F)cc12	none (no result: CHOP inh, H9c2 protect, CHOP UPR activ, UPR XBP1 act)
O=C(COC(=O)CNS(=O)(=O)c1cccc(Br)c1)Nc1ccccc1Sc1ccccc1	CHOP inh 96 | CHOP inh conf inactive
Cc1cc(Cl)c(S(=O)(=O)N2CCN(c3cccc(C)c3C)CC2)cc1OCC(N)=O	CHOP inh 107 | CHOP inh conf inactive
COc1ccc(CC(=O)N/N=C/c2sccc2C)cc1	none (no result: CHOP inh)
COc1ccc(N2CCN(C(=O)COC(=O)c3nc(Cl)ccc3Cl)CC2)cc1	none (no result: CHOP inh, CHOP UPR activ, UPR XBP1 act)
